Test results: ChEMBL document CHEMBL2331188, “Synthesis and biochemical activities of antiproliferative amino acid and phosphate derivatives of microtubule-disrupting β-lactam combretastatins” (Eur J Med Chem, 2013)
≈ marks a conversion by molar mass, not a printed value. Values belong to the compound of their own block, whether it stands above or below them. Calls of active or inactive are those of the source. No cut-off for these calls is given here.

How the values were obtained:
[1] = system: MCF7; assay: Antiproliferative activity against human MCF7 cells assessed as inhibition of cell growth after 72 hrs by MTT assay; assay type: functional, cell-based; conditions: MCF7, 72 h
How it was run: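 MCF-7 cells in MEM with 10% FBS, 2 mM L-glutamine, penicillin/streptomycin and 1% non-essential amino acids. Seeded at 2.5 × 10⁴ cells/mL, grown 24 h at 37 °C, then dosed from ethanol stocks over 1 nM–100 µM for 72 h; vehicle was ethanol 1% v/v. Read-out was MTT at 1 mg/mL for 2 h, solubilised in DMSO, absorbance relative to control as 100% viability. Triplicate; mean ± S.E.M of at least three experiments.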

[2] = Aqueous solubility of the compound after 24 hrs by HPLC analysis; assay type: physicochemical; conditions: aqueous medium
How it was run: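 Compound was shaken in water at 300 shakes/min for 24 h, then filtered. The filtrate was quantified by HPLC on a C18 column with acetonitrile/water 70:30 at 1 mL/min, detection at 254 nm. The value is the maximum of n = 3.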

[3] = Half life in human plasma at pH 4 to 9; assay type: ADME, cell-free
[4] = system: MCF7; assay: Induction of cell cycle arrest in human MCF7 cells assessed as accumulation of cells in G2/M phase at 100 nM after 48 hrs by propidium iodide staining based flow cytometry; assay type: functional
How it was run: (§1)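 MCF-7 cells seeded at 1 × 10⁵ cells/cm³ and treated after 24 h for 48 h; vehicle was 1% ethanol v/v. Cells were fixed in 70% ethanol:PBS overnight at −20 °C, then stained with RNase 0.5 mg/mL and propidium iodide 0.15 mg/mL for 30 min at 37 °C. Analysed by flow cytometry, at least 10,000 gated cells, sub-diploid counted as sub-G1. Mean ± SEM of at least three experiments; one-way ANOVA with Bonferroni test.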

[5] = system: MCF7; assay: Induction of cell cycle arrest in human MCF7 cells assessed as accumulation of cells in sub-G1 phase at 100 nM after 48 hrs by propidium iodide staining based flow cytometry; assay type: functional; how it was run: as §1
[6] = system: MCF7; assay: Induction of mitotic catastrophe in human MCF7 cells at 100 nM after 16 hrs by immunofluorescence analysis; assay type: functional, cell-based
How it was run: (§2)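 MCF-7 cells seeded at 1 × 10⁵ per well on chamber slides and treated 16 h; vehicle was 1% ethanol v/v. Fixed in methanol at −20 °C for 30 min and blocked in 5% BSA/PBST. Stained with anti-α-tubulin DM1A (1:20) and then FITC anti-mouse (1:100), each 1 h at room temperature, with DAPI counterstain. Imaged by confocal microscopy; three separate experiments.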

[7] = system: MCF7; assay: Induction of microtubule depolymerization in human MCF7 cells assessed as complete loss of microtubule formation at 100 nM after 16 hrs by immunofluorescence analysis; assay type: cell-based; how it was run: as §2
[8] = Inhibition of bovine brain tubulin polymerization measured every 30s for 30 mins by spectrophotometric analysis; design: species or system Bos taurus
[9] = organism: Bos taurus; assay: Inhibition of bovine brain tubulin polymerization measured every 30s for 60 mins by spectrophotometric analysis
[10] = organism: Bos taurus; assay: Inhibition of bovine brain tubulin polymerization at 10 uM measured every 30s for 60 mins by spectrophotometric analysis
[11] = system: Colon 26; assay: Antiproliferative activity against mouse Colon 26 cells assessed as inhibition of cell growth; assay type: functional, cell-based
[12] = Solubility in human plasma at pH 7.2 to 7.5; assay type: ADME, cell-free
[13] = Solubility in human plasma; assay type: ADME, cell-free
[14] = system: MCF7; assay: Induction of cell cycle arrest in human MCF7 cells assessed as accumulation of cells in G2/M phase at 1 uM after 48 hrs by propidium iodide staining based flow cytometry; assay type: functional; how it was run: as §1
[15] = system: MCF7; assay: Induction of cell cycle arrest in human MCF7 cells assessed as accumulation of cells in sub-G1 phase at 1 uM after 48 hrs by propidium iodide staining based flow cytometry; assay type: functional; how it was run: as §1
[16] = system: MCF7; assay: Induction of mitotic catastrophe in human MCF7 cells at 1 uM after 16 hrs by immunofluorescence analysis; assay type: functional, cell-based; how it was run: as §2
[17] = system: MCF7; assay: Induction of microtubule depolymerization in human MCF7 cells assessed as complete loss of microtubule formation at 1 uM after 16 hrs by immunofluorescence analysis; assay type: cell-based; how it was run: as §2

SMILES: COc1ccc([C@H]2[C@H](c3ccccc3)C(=O)N2c2cc(OC)c(OC)c(OC)c2)cc1NC(=O)[C@@H](N)CCCCN
IC50 [1]: 9800 nM

SMILES: COc1ccc([C@H]2[C@H](c3ccc(O)cc3)C(=O)N2c2cc(OC)c(OC)c(OC)c2)cc1O
half-life [3]: > 24 h

SMILES: COc1ccc([C@H]2[C@H](c3ccc(NC(=O)[C@@H](N)C(C)C)cc3)C(=O)N2c2cc(OC)c(OC)c(OC)c2)cc1
IC50 [1]: 50 nM
solubility at 24 h [2]: 4 µg/mL (≈ 7.5 µM)

SMILES: COc1ccc([C@H]2[C@H](c3ccc(O)cc3)C(=O)N2c2cc(OC)c(OC)c(OC)c2)cc1OP(=O)(O)O
Activity [4]: Active
Activity [5]: Active
Activity [6]: Active
Activity [7]: Active
inhibition [10]: inactive
IC50 [1]: 22 nM
half-life [3]: > 24 h
solubility at 24 h [2]: 140 µg/mL (≈ 263 µM)

SMILES: COc1ccc(/C=C\c2cc(OC)c(OC)c(OC)c2)cc1NC(=O)[C@@H](N)CO [OMBRABULIN]
IC50 [11]: 27.2 nM
solubility [12]: 110 µg/mL (≈ 273 µM)
solubility [13]: 3300 µg/mL (≈ 8200 µM)

SMILES: COc1ccc([C@H]2[C@H](c3ccccc3)C(=O)N2c2cc(OC)c(OC)c(OC)c2)cc1NC(=O)[C@@H](N)Cc1ccc(O)cc1
IC50 [1]: 740 nM

SMILES: COc1ccc(/C=C\c2cc(OC)c(OC)c(OC)c2)cc1N
solubility [13]: 3300 µg/mL (≈ 10500 µM)

SMILES: COc1ccc([C@H]2[C@H](c3ccccc3)C(=O)N2c2cc(OC)c(OC)c(OC)c2)cc1OP(=O)(O)O
Activity [4]: Active
Activity [5]: Active
inhibition [10]: inactive
IC50 [1]: 71 nM
solubility at 24 h [2]: 300 µg/mL (≈ 582 µM)

SMILES: COc1ccc([C@H]2[C@H](c3ccccc3)C(=O)N2c2cc(OC)c(OC)c(OC)c2)cc1NC(=O)[C@@H](N)Cc1ccccc1
IC50 [1]: 1130 nM

Continued, in another order:

IC50 [1]: 1100 nM
solubility at 24 h [2]: 110 µg/mL (≈ 201 µM)
SMILES: CC[C@H](C)[C@H](N)C(=O)Nc1cc([C@H]2[C@H](c3ccccc3)C(=O)N2c2cc(OC)c(OC)c(OC)c2)ccc1OC

IC50 [1]: 91 nM
half-life [3]: > 24 h
solubility at 24 h [2]: 60 µg/mL (≈ 122 µM)
SMILES: COc1ccc([C@H]2[C@H](c3ccc(NC(=O)CN)cc3)C(=O)N2c2cc(OC)c(OC)c(OC)c2)cc1

IC50 [1]: 35 nM
SMILES: COc1ccc([C@H]2[C@H](c3ccc(NC(=O)[C@H](C)N)cc3)C(=O)N2c2cc(OC)c(OC)c(OC)c2)cc1

half-life [3]: > 24 h
SMILES: COc1ccc([C@H]2[C@H](c3ccc(N)cc3)C(=O)N2c2cc(OC)c(OC)c(OC)c2)cc1

IC50 [8]: 2400 nM
inhibition [9]: Dose-dependent effect
IC50 [1]: 27 nM
solubility at 24 h [2]: 140 µg/mL (≈ 241 µM)
SMILES: COc1ccc([C@H]2[C@H](c3ccc(NC(=O)[C@@H](N)Cc4ccccc4)cc3)C(=O)N2c2cc(OC)c(OC)c(OC)c2)cc1
Activity [4]: Active
Activity [5]: Active
Activity [6]: Active
Activity [7]: Active

IC50 [1]: 690 nM
SMILES: COc1ccc([C@H]2[C@H](c3ccc(NC(=O)[C@@H](N)CCCCN)cc3)C(=O)N2c2cc(OC)c(OC)c(OC)c2)cc1

IC50 [1]: 860 nM
SMILES: COc1ccc([C@H]2[C@H](c3ccc(NC(=O)[C@@H](N)CO)cc3)C(=O)N2c2cc(OC)c(OC)c(OC)c2)cc1

IC50 [1]: 1100 nM
SMILES: COc1ccc([C@H]2[C@H](c3ccccc3)C(=O)N2c2cc(OC)c(OC)c(OC)c2)cc1NC(=O)CN

IC50 [1]: 780 nM
solubility at 24 h [2]: 200 µg/mL (≈ 383 µM)
SMILES: COc1ccc([C@H]2[C@H](c3ccccc3)C(=O)N2c2cc(OC)c(OC)c(OC)c2)cc1NC(=O)[C@@H](N)CO

IC50 [1]: 760 nM
solubility at 24 h [2]: 370 µg/mL (≈ 732 µM)
SMILES: COc1ccc([C@H]2[C@H](c3ccccc3)C(=O)N2c2cc(OC)c(OC)c(OC)c2)cc1NC(=O)[C@H](C)N

IC50 [1]: 20 nM
solubility at 24 h [2]: 450 µg/mL (≈ 863 µM)
SMILES: COc1ccc([C@H]2[C@H](c3cccs3)C(=O)N2c2cc(OC)c(OC)c(OC)c2)cc1OP(=O)(O)O
Activity [4]: Active
Activity [5]: Active
Activity [6]: Active
Activity [7]: Active

half-life [3]: > 24 h
SMILES: COc1ccc([C@H]2[C@H](c3ccccc3)C(=O)N2c2cc(OC)c(OC)c(OC)c2)cc1N

IC50 [8]: 5200 nM
inhibition [9]: Dose-dependent effect
IC50 [1]: 460 nM
half-life [3]: > 24 h
solubility at 24 h [2]: 110 µg/mL (≈ 206 µM)
SMILES: COc1ccc([C@H]2[C@H](c3ccccc3)C(=O)N2c2cc(OC)c(OC)c(OC)c2)cc1NC(=O)[C@@H](N)C(C)C
Activity [14]: Active
Activity [15]: Active
Activity [16]: Active
Activity [17]: Active
